Converted amounts (≈) assume the structure as drawn.
Columns and labels:
Staphylococcus aureus [1] = assay: Antibacterial activity against wild type methicillin-resistant Staphylococcus aureus USA300 assessed as growth inhibition after 22 hrs by broth microdilution method; type: functional; conditions: USA300, 22 h
How it was run: (§1)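 MIC by broth microdilution against wild-type S. epidermidis RP62A, MSSA 8325, MRSA USA300 and E. coli MG1655. Also tested: S. aureus 8325 and E. coli MG1655 mutants made sensitive by mutating the resistance-conferring SPase Pro residue, an lptD hyperpermeable E. coli (outer membrane permeable to large molecules), and an E. coli combining lptD with SPase sensitization.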

Staphylococcus aureus [2] = assay: Antibacterial activity against Staphylococcus aureus 8325 harboring spsB (P29S) mutation assessed as growth inhibition after 22 hrs by broth microdilution method; type: functional; conditions: NCTC 8325, 22 h; how it was run: as §1
Escherichia coli [3] = assay: Antibacterial activity against Escherichia coli MG1655 harboring lptD mutation assessed as growth inhibition after 22 hrs by broth microdilution method; type: functional; conditions: K-12 substr. MG1655, 22 h; how it was run: as §1
Staphylococcus aureus [4] = assay: Antibacterial activity against wild type methicillin-sensitive Staphylococcus aureus 8325 assessed as growth inhibition after 22 hrs by broth microdilution method; type: functional; conditions: NCTC 8325, 22 h; how it was run: as §1
Escherichia coli [5] = assay: Antibacterial activity against Escherichia coli MG1655 harboring lptD lepB (P84L) mutation assessed as growth inhibition after 22 hrs by broth microdilution method; type: functional; conditions: K-12 substr. MG1655, 22 h; how it was run: as §1
Signal peptidase I = Signal peptidase I (Escherichia coli K-12, UniProt P00803); assay: Binding affinity to Escherichia coli type-1 signal peptidase lepB using decanoyl-LSSPAYNO2A-ADKabzPD and decanyol-LTPTAYNO2A-ASKKabzDD as substrate by fluorescence assay
Escherichia coli [6] = assay: Antibacterial activity against Escherichia coli MG1655 harboring lepB (P84L) mutation assessed as growth inhibition after 22 hrs by broth microdilution method; type: functional; conditions: K-12 substr. MG1655, 22 h; how it was run: as §1
Escherichia coli [7] = assay: Antibacterial activity against wild type Escherichia coli MG1655 assessed as growth inhibition after 22 hrs by broth microdilution method; type: functional; conditions: K-12 substr. MG1655, 22 h; how it was run: as §1
[8] = system: Staphylococcus epidermidis; assay: Antibacterial activity against wild type Staphylococcus epidermidis RP62A assessed as growth inhibition after 22 hrs by broth microdilution method; type: functional; how it was run: as §1
Signal peptidase IB = molecular target: T1, Signal peptidase IB (Staphylococcus aureus, UniProt P0A070); assay: Binding affinity to Staphylococcus aureus type-1 signal peptidase using decanoyl-LSSPAYNO2A-ADKabzPD and decanyol-LTPTAYNO2A-ASKKabzDD as substrate by fluorescence assay
T1 sequence (P0A070 whole entry): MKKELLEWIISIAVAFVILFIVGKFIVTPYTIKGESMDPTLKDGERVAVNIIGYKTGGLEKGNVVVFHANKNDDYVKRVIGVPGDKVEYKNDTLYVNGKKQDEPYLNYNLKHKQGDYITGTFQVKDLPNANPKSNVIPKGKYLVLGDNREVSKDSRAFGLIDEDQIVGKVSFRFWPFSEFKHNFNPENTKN

Structure (SMILES) | MIC (Staphylococcus aureus [1]) [µg/mL] | MIC (Staphylococcus aureus [2]) [µg/mL] | MIC (Escherichia coli [3]) [µg/mL] | MIC (Staphylococcus aureus [4]) [µg/mL] | MIC (Escherichia coli [5]) [µg/mL] | IC50 (Signal peptidase I) [nM] | MIC (Escherichia coli [6]) [µg/mL] | MIC (Escherichia coli [7]) [µg/mL] | MIC [8] [µg/mL] | IC50 (Signal peptidase IB) [nM]
CCCCCCCCCCCCCCCC(=O)N(C)[C@H](CO)C(=O)N[C@H](C)C(=O)NCC(=O)N(C)[C@@H]1C(=O)N[C@@H](C)C(=O)N[C@H](CC(=O)NCC=O)Cc2ccc(O)c(c2)-c2cc1ccc2O | > 64 | > 64 | > 64 | > 64 | 2 (≈ 2.14 µM) | 1010 | > 64 | > 64 | 32 (≈ 34.2 µM) | > 21400
CCCCCCCCCCCCCCCC(=O)N(C)[C@H](CO)C(=O)N[C@H](C)C(=O)NCC(=O)N(C)[C@@H]1C(=O)N[C@@H](C)C(=O)N[C@H](C(=O)O)Cc2ccc(O)c(c2)-c2cc1ccc2OCCO | > 64 | 8 (≈ 8.65 µM) | 16 (≈ 17.3 µM) | > 64 | 0.02 (≈ 0.0216 µM) | 75.7 | 1 (≈ 1.08 µM) | > 64 | 1 (≈ 1.08 µM) | 4220
CCCCCCCCCCCCCCCC(=O)N(C)[C@H](CO)C(=O)N[C@H](C)C(=O)NCC(=O)N(C)[C@@H]1C(=O)N[C@@H](C)C(=O)N[C@H](C(=O)NCP(=O)(OC)OC)Cc2ccc(O)c(c2)-c2cc1ccc2O | > 64 | > 64 | > 64 | > 64 | 2 (≈ 2 µM) | 20000 | 64 (≈ 63.9 µM) | > 64 | 8 (≈ 7.98 µM) | > 20000
CCCCCCCCCCCCCCCC(=O)N(C)[C@H](CO)C(=O)N[C@H](C)C(=O)NCC(=O)N(C)[C@@H]1C(=O)N[C@@H](C)C(=O)N[C@H](C(=O)O)Cc2ccc(O)c(c2)-c2cc1ccc2OP(=O)(O)O | > 64 | > 64 | 32 (≈ 33.3 µM) | > 64 | 0.03 (≈ 0.0312 µM) | 146 | 1 (≈ 1.04 µM) | > 64 | 0.3 (≈ 0.312 µM) | 1980
CCCCCCCCCCCCCCCC(=O)N(C)[C@H](CO)C(=O)N[C@H](C)C(=O)NCC(=O)N(C)[C@@H]1C(=O)N[C@@H](C)C(=O)N[C@H](C(=O)NCC=O)Cc2ccc(O)c(c2)-c2cc1ccc2O | 16 (≈ 17.4 µM) | 8 (≈ 8.68 µM) | > 64 | > 64 | 0.06 (≈ 0.0651 µM) | 16.3 | 4 (≈ 4.34 µM) | > 64 | 2 (≈ 2.17 µM) | 53.1
CCCCCCCCCCCCCCCC(=O)N(C)[C@H](CO)C(=O)N[C@H](C)C(=O)NCC(=O)N(C)[C@@H]1C(=O)N[C@@H](C)C(=O)N[C@H](C(=O)NCP(=O)(OCC)OCC)Cc2ccc(O)c(c2)-c2cc1ccc2O | > 64 | > 64 | > 64 | > 64 | 2 (≈ 1.94 µM) | > 19400 | > 64 | > 64 | 8 (≈ 7.77 µM) | > 19400
CCCCCCCCCCCCCCCC(=O)N(C)[C@H](CO)C(=O)N[C@H](C)C(=O)NCC(=O)N(C)[C@@H]1C(=O)N[C@@H](C)C(=O)N[C@H](C(=O)NCP(=O)(O)O)Cc2ccc(O)c(c2)-c2cc1ccc2O | 64 (≈ 65.7 µM) | > 64 | > 64 | > 64 | 0.1 (≈ 0.103 µM) | 842 | 4 (≈ 4.11 µM) | > 64 | 8 (≈ 8.21 µM) | 16400
CCCCCCCCCCCCCCCC(=O)N(C)[C@H](CO)C(=O)N[C@H](C)C(=O)NCC(=O)N(C)[C@@H]1C(=O)N[C@@H](C)C(=O)N[C@H](C(=O)NCC=O)Cc2ccc(O)c(c2)-c2cc1ccc2OCCN | > 64 | 32 (≈ 33.2 µM) | > 64 | > 64 | 0.06 (≈ 0.0622 µM) | 87 | 2 (≈ 2.07 µM) | > 64 | 1 (≈ 1.04 µM) | 332
CCCCCCCCCCCCCCCC(=O)N(C)[C@H](CO)C(=O)N[C@H](C)C(=O)NCC(=O)N(C)[C@@H]1C(=O)N[C@@H](C)C(=O)N[C@H](C(=O)O)Cc2ccc(O)c(c2)-c2cc1ccc2O [ARYLOMYCIN C16] | > 64 | 4 (≈ 4.54 µM) | 16 (≈ 18.2 µM) | > 64 | 0.02 (≈ 0.0227 µM) | 70 | 0.5 (≈ 0.567 µM) | > 64 | 0.25 (≈ 0.284 µM) | 1800
CCCCCCCCCCCCCCCC(=O)N(C)[C@H](CO)C(=O)N[C@H](C)C(=O)NCC(=O)N(C)[C@@H]1C(=O)N[C@@H](C)C(=O)N[C@H](C(=O)NCP(=O)(Oc2ccccc2)Oc2ccccc2)Cc2ccc(O)c(c2)-c2cc1ccc2O | > 64 | > 64 | > 64 | > 64 | 8 (≈ 7.1 µM) | > 17800 | > 64 | > 64 | > 64 | > 17800
CCCCCCCCCCCCCCCC(=O)N(C)[C@H](CO)C(=O)N[C@H](C)C(=O)NCC(=O)N(C)[C@@H]1C(=O)N[C@@H](C)C(=O)N[C@H](C(=O)NCC=O)Cc2ccc(O)c(c2)-c2cc1ccc2OCCO | 64 (≈ 66.2 µM) | 8 (≈ 8.28 µM) | 16 (≈ 16.6 µM) | > 64 | 0.03 (≈ 0.031 µM) | 9.31 | 2 (≈ 2.07 µM) | > 64 | 2 (≈ 2.07 µM) | 63.1
CCCCCCCCCCCCCCCC(=O)N(C)[C@H](CO)C(=O)N[C@H](C)C(=O)NCC(=O)N(C)[C@@H]1C(=O)N[C@@H](C)C(=O)N[C@H](C(=O)O)Cc2ccc(O)c(c2)-c2cc1ccc2OCCN | 32 (≈ 34.6 µM) | 4 (≈ 4.33 µM) | 4 (≈ 4.33 µM) | > 64 | 0.004 (≈ 0.00433 µM) | 55.2 | 0.5 (≈ 0.541 µM) | > 64 | 0.1 (≈ 0.108 µM) | 3460
CCCCCCCCCCCCCCCC(=O)N(C)[C@H](CO)C(=O)N[C@H](C)C(=O)NCC(=O)N(C)[C@@H]1C(=O)N[C@@H](C)C(=O)N[C@H](C(=O)NCC=O)Cc2ccc(O)c(c2)-c2cc1ccc2OP(=O)(OCc1ccccc1)OCc1ccccc1 | > 64 | 32 (≈ 27.1 µM) | 64 (≈ 54.1 µM) | > 64 | 0.3 (≈ 0.254 µM) | 195 | 16 (≈ 13.5 µM) | > 64 | 1 (≈ 0.846 µM) | 152
